Source: ChEMBL document CHEMBL1287697, “Receptor agonists of macrophage migration inhibitory factor” (Bioorg Med Chem Lett, 2010)
Calls of active or inactive are those of the source. The calls are words filed in the database; no cut-off is given here.

How the values were obtained:
[1] = target: T1, MIF/CD74 (Macrophage migration inhibitory factor and HLA-DR antigens-associated invariant chain) (Homo sapiens, UniProt P14174+P04233); experiment: (§1) Inhibition of human biotinylated MIF/CD74 interaction; type: protein assay
T1 sequence (P14174 whole entry): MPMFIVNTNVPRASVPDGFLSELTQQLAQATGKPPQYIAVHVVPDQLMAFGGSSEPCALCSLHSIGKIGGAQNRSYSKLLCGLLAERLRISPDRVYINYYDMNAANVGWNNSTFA
T1 sequence (P04233 whole entry): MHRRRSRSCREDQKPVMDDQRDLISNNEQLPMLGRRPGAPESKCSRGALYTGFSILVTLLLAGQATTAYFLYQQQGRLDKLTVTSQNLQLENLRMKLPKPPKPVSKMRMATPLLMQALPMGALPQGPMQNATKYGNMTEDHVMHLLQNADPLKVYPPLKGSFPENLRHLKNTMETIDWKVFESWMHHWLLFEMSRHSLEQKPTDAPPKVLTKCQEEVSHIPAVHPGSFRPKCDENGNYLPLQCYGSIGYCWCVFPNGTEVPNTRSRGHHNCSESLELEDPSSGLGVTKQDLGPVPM

[2] = target: T2, MIF/CD74 (Macrophage migration inhibitory factor and HLA-DR antigens-associated invariant chain) (Homo sapiens) (UniProt P14174+P04233); experiment: as §1; type: protein assay
[3] = target: T3, MIF/CD74 (Macrophage migration inhibitory factor and HLA-DR antigens-associated invariant chain) (Homo sapiens, UniProt P04233+P14174); experiment: as §1; type: protein assay
T3 sequence (P14174 whole entry): T1 sequence (P14174 whole entry)
T3 sequence (P04233 whole entry): T1 sequence (P04233 whole entry)

[4] = target: T4, Macrophage migration inhibitory factor (Homo sapiens, UniProt P14174); experiment: (§2) Inhibition of human MIF tautomerase activity using 4-hydroxyphenylpyruvate as substrate
T4 sequence (P14174 whole entry): T1 sequence (P14174 whole entry)
Procedure, shortened: (§3)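 Recombinant human MIF tautomerase activity with 4-hydroxyphenylpyruvate as substrate. Compounds were tested between 1 nM and 1 mM. Where inhibition plateaued below 50%, the maximum percent inhibition was reported.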

[5] = target: T5, Macrophage migration inhibitory factor (Homo sapiens) (UniProt P14174); experiment: Inhibition of MIF-dependent ERK1/2 phosphorylation in human fibroblast after 30 mins by Western blotting
T5 sequence (whole entry): T1 sequence (P14174 whole entry)
Procedure, shortened: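 MIF-dependent ERK1/2 phosphorylation was measured in human fibroblasts. Phospho-ERK1/2 and total ERK1/2 were detected by western blot. The phospho/total ratio was determined by densitometry across three separate experiments.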

[6] = target: T5, Macrophage migration inhibitory factor (Homo sapiens); experiment: as §2; procedure, shortened: as §3
[7] = target: T2, MIF/CD74 (Macrophage migration inhibitory factor and HLA-DR antigens-associated invariant chain) (Homo sapiens); experiment: Binding affinity to human biotinylated MIF/CD74 at 150 nM; type: protein assay
[8] = target: T2, MIF/CD74 (Macrophage migration inhibitory factor and HLA-DR antigens-associated invariant chain) (Homo sapiens); experiment: Activation of human biotinylated MIF/CD74; type: protein assay
[9] = target: T5, Macrophage migration inhibitory factor (Homo sapiens); experiment: Agonist activity at human MIF tautomerase using 4-hydroxyphenylpyruvate as substrate at 100 uM; type: functional
[10] = target: T5, Macrophage migration inhibitory factor (Homo sapiens); experiment: Induction of MIF-dependent ERK1/2 phosphorylation in human fibroblast after 30 mins by Western blotting
[11] = target: T2, MIF/CD74 (Macrophage migration inhibitory factor and HLA-DR antigens-associated invariant chain) (Homo sapiens); experiment: Binding affinity to human biotinylated MIF/CD74 at 500 nM; type: protein assay
[12] = target: T2, MIF/CD74 (Macrophage migration inhibitory factor and HLA-DR antigens-associated invariant chain) (Homo sapiens); experiment: Binding affinity to human biotinylated MIF/CD74 at 100 nM; type: protein assay

SMILES: Cc1cccc(Cn2cc(-c3ccc(O)cc3)nn2)c1
- IC50 [1]: Not Active

SMILES: O=C(O)c1cccc(Cn2cc(-c3ccc(O)cc3)nn2)c1
- IC50 [1]: Not Active

SMILES: Oc1ccc(-c2cn(Cc3cccnc3)nn2)cc1
- Imax [2]: 20%

SMILES: Oc1ccc(-c2cn(-c3cncc4ccccc34)nn2)cc1
- Imax [2]: 12%

SMILES: COC(=O)c1cccc(Cn2cc(-c3ccc(O)cc3)nn2)c1
- IC50 [3]: 1.2 µM
- IC50 ([4]; read-out: IC50): 2.5 µM

SMILES: Oc1ccc(Cc2cn(-c3ccc(O)cc3)nn2)cc1
- Imax [2]: 23%
- IC50 ([4]; read-out: IC50): 690 µM

SMILES: COc1cccc(Cn2cc(-c3ccc(O)cc3)nn2)c1OC
- IC50 [3]: 0.9 µM
- IC50 ([4]; read-out: IC50): 0.75 µM
- inhibition [5]: Active

SMILES: COc1cccc(Cn2cc(-c3ccc(O)cc3)nn2)c1
- IC50 [3]: 50 µM

SMILES: Oc1ccc(-n2cc(Cc3ccccc3)nn2)cc1
- IC50 [3]: 3.5 µM

SMILES: Oc1ccc(-n2cc(Cc3ccccc3O)nn2)cc1
- Imax [2]: 9%
- IC50 ([4]; read-out: IC50): 1000 µM

SMILES: COc1ccccc1Cc1cn(-c2ccc(O)cc2)nn1
- Imax [2]: 14%
- Imax [6]: 35%

SMILES: Oc1ccc(-n2cc(-c3cncc4ccccc34)nn2)cc1
- Activity [7]: 100%
- Activity [8]: 39%
- Activity [9]: Active
- Activity [10]: Active

SMILES: COc1ccc(Cn2cc(-c3ccc(O)cc3)nn2)cc1
- IC50 [1]: Not Active

SMILES: Oc1ccc(-c2cn(-c3cccnc3)nn2)cc1
- Imax [2]: 16%

SMILES: Oc1ccc(-c2cn(-c3cccc4ccccc34)nn2)cc1
- Imax [2]: 23%

SMILES: COc1cccc(Cc2cn(-c3ccc(O)cc3)nn2)c1OC
- IC50 [1]: Not Active

SMILES: Cc1ccccc1Cn1cc(-c2ccc(O)cc2)nn1
- IC50 [1]: Not Active

SMILES: Oc1ccc(-n2cc(Cc3cccc(O)c3)nn2)cc1
- IC50 [1]: Not Active
- IC50 [4]: Not Active

SMILES: Cc1cccc(Cc2cn(-c3ccc(O)cc3)nn2)c1
- Imax [2]: 30%

SMILES: Oc1ccc(-c2cn(Cc3ccccn3)nn2)cc1
- Imax [2]: 30%

SMILES: COc1ccccc1Cn1cc(-c2ccc(O)cc2)nn1
- Activity [11]: 40%
- Activity [8]: 31%
- Activity [9]: Active
- Activity [10]: Active

SMILES: COc1ccc(Cc2cn(-c3ccc(O)cc3)nn2)cc1OC
- Imax [2]: 22%

SMILES: Oc1ccc(-n2cc(-c3cccc4ccccc34)nn2)cc1
- IC50 [1]: Not Active

SMILES: Oc1ccc(-c2cn(Cc3ccccc3)nn2)cc1
- IC50 [1]: Not Active

SMILES: COc1cccc(Cc2cn(-c3ccc(O)cc3)nn2)c1
- Imax [2]: 8%
- Imax [6]: 40%

SMILES: Oc1ccc(-n2cc(-c3cccnc3)nn2)cc1
- Activity [12]: 100%
- Activity [8]: 23%
- Activity [9]: Active
- Activity [10]: Active

SMILES: COc1ccc(Cc2cn(-c3ccc(O)cc3)nn2)cc1
- Imax [2]: 36%
